pIC50: −log10 of the molar value. The source made the active and inactive calls. The calls are words filed in the database; no cut-off is given here.

The record followed here is ChEMBL document CHEMBL3351301, “Synthesis of triazole Schiff bases: novel inhibitors of nucleotide pyrophosphatase/phosphodiesterase-1” (Bioorg Med Chem, 2014).

Assay [1] can be described thus: Cytotoxicity against human PC3 cells. In kind it is functional, cell-based. Particulars: PC-3.
Assay [2] in a line: Inhibition of snake venom NPP1 using bis(p-nitrophenyl)phosphate preincubated for 30 mins by spectrophotometry. Also on record: species or system Serpentes. The settings on record: for pIC50: read-out: IC50. The gist of the method: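 Snake venom PDE1/NPP1 at 7.42 × 10^-4 units, dissolved in cold deionized water. Assay in 33 mM Tris-HCl pH 8.8 with 30 mM magnesium acetate cofactor. Preincubated 30 min at 37 °C, then started with 0.33 mM bis(p-nitrophenyl)phosphate (total). p-Nitrophenol release read at 410 nm. Initial rates taken as Vmax/min and % inhibition calculated against control. Triplicates; IC50 derived by enzyme-kinetics fitting.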

In assay [3] the target is Carbonic anhydrase (Homo sapiens) (UniProt P00918+P43166+P00915+P07451+P23280+O43570+Q9ULX7+Q16790+P22748+Q8N1Q1+Q9Y2D0+P35218). The experiment in a line: Inhibition of carbonic anhydrase (unknown origin). In kind it is protein assay.

As usually defined, the pIC50 is the negative decadic logarithm of the IC50, by convention in mol/L. Regarding `CCOc1cccc(/C=N/n2cnnc2)c1O`, the negative-log IC50 (pIC50) in assay [1] was less than 4.52. Further, the IC50 entry in assay [2] is reported as “Not Active”.
In turn, `CCOc1ccc(/C=N/c2nnc[nH]2)c(O)c1` showed a pIC50 in assay [1] of less than 4.52. Also, the IC50 result in assay [2] was “Not Active”.
As for `COc1ccc(/C=N/n2cnnc2)cc1`, the negative-log IC50 (pIC50) in assay [1] was less than 4.52. Further, in assay [2], the IC50 entry is recorded as “Not Active”.
As to `Oc1ccc(Cl)cc1/C=N/n1cnnc1`, the pIC50 was less than 4.52 in assay [1] and 3.60 in assay [2]. For the same compound, the inhibition entry in assay [3] was “inactive”.
With `O=C(O)CN(CCN(CC(=O)O)CC(=O)O)CC(=O)O` [EDETIC ACID], in assay [2], the negative logarithm of the IC50 (pIC50) is 3.56.
For the compound `CCOc1ccc(/C=N/n2cnnc2)cc1`, the pIC50 in assay [1] was less than 4.52. Further, in assay [2], the IC50 entry is on record as “Not Active”.
Regarding `Brc1ccc(/C=N/n2cnnc2)cc1`, the figures for the negative logarithm of the IC50 (pIC50) in assay [1] and in assay [2] were less than 4.52 and 3.08, respectively.
`Oc1ccc(/C=N/n2cnnc2)cc1` gave a negative logarithm of the IC50 (pIC50) in assay [1] of less than 4.52. Besides, in assay [2], the IC50 result is “Not Active”.
The compound `COc1cccc(/C=N/n2cnnc2)c1O` had a negative logarithm of the IC50 (pIC50) in assay [1] of less than 4.52. Also, the IC50 result in assay [2] is reported as “Not Active”.
With `Oc1c(Br)cc(Br)cc1/C=N/c1nnc[nH]1`, in assay [1], the pIC50 was less than 4.52. The IC50 entry in assay [2] is on record as “Not Active”.
`Cc1ccc(O)c(/C=N/c2nnc[nH]2)c1` gave a pIC50 in assay [1] of less than 4.52. Also, the IC50 entry in assay [2] is recorded as “Not Active”.
With `COc1cccc(/C=N/c2nnc[nH]2)c1O`, in assay [1], the pIC50 was less than 4.52. Moreover, the IC50 entry in assay [2] was “Not Active”.
As for `Oc1c(Cl)cc(Cl)cc1/C=N/c1nc[nH]n1`, the pIC50 in assay [1] is less than 4.52. Moreover, the IC50 entry in assay [2] was “Not Active”.
Turning to `Oc1cccc(/C=N/n2cnnc2)c1`, the negative logarithm of the IC50 (pIC50) in assay [1] was less than 4.52. Further, in assay [2], the IC50 entry is recorded as “Not Active”.
As to `CSc1ccc(/C=N/c2nnc[nH]2)cc1`, the pIC50 in assay [1] is less than 4.52. In addition, the IC50 result in assay [2] is reported as “Not Active”.
Regarding `Oc1cccc(/C=N/n2cnnc2)c1O`, the pIC50 is less than 4.52 in assay [1] and 3.82 in assay [2]. The inhibition entry in assay [3] was “inactive”.
`Oc1ccccc1/C=N/c1nnc[nH]1` had a pIC50 in assay [1] of less than 4.52. For the same compound, the IC50 entry in assay [2] is recorded as “Not Active”.
`COc1ccc(/C=N/n2cnnc2)cc1OC` had a pIC50 in assay [1] of less than 4.52. Besides, the IC50 entry in assay [2] was “Not Active”.
In assay [1], `COc1ccc(/C=N/c2nnc[nH]2)cc1OC` gave a negative-log IC50 (pIC50) of less than 4.52. Besides, the IC50 entry in assay [2] is “Not Active”.
Consider `Oc1cc(O)c(/C=N/n2cnnc2)c(O)c1`, for which the pIC50 in assay [1] was less than 4.52; in assay [2] it was 2.93.
`Clc1ccc(/C=N/c2nnc[nH]2)c(Cl)c1` showed a negative-log IC50 (pIC50) in assay [1] of less than 4.52. Further, the IC50 entry in assay [2] is on record as “Not Active”.
Regarding `CN(C)c1ccc(/C=N/c2nnc[nH]2)cc1`, the negative-log IC50 (pIC50) was less than 4.52 in assay [1] and 3.88 in assay [2]. In assay [3], the inhibition entry is “inactive”.
Regarding `Oc1ccccc1/C=N/n1cnnc1`, the pIC50 in assay [1] was less than 4.52. Further, the IC50 entry in assay [2] is “Not Active”.
In the case of `CSc1ccc(/C=N/n2cnnc2)cc1`, the pIC50 in assay [1] was less than 4.52. Moreover, in assay [2], the IC50 entry is “Not Active”.
As to `O=[N+]([O-])c1ccc(/C=N/c2nnc[nH]2)cc1`, in assay [1], the negative-log IC50 (pIC50) was less than 4.52. In addition, in assay [2], the IC50 entry is “Not Active”.
Regarding `Oc1ccc(Br)cc1/C=N/n1cnnc1`, the values for the pIC50 in assay [1] and in assay [2] were less than 4.52 and 3.39, respectively.
